From PubChem BioAssay
Most compounds without a hit are left out; they make up all but 2.2% or so of the library.
GPR7 antag = human neuropeptides B/W receptor 1 antagonism; AID 1861; 290,000 tested, 1.1% active; inhibition, % at 4.4 µM; GPR7-expressing cells, fluorescence antagonist assay; in the data active means inhibition above about 16%, passing the limit was not always enough;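 further: cells stimulated with the agonist NPW; 0% = agonist with vehicle and 100% = vehicle without agonist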
DNA FID counter = counter-screen for HCV NS3 helicase inhibitors: DNA intercalator displacement. DNA fluorescent intercalator displacement, fluorescence. inhibition, % at 7.9 µM. 290,000 tested, 0.17% active. AID 1845; in the data active means inhibition above about 37%;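 further: 0% = vehicle and 100% = reference compound; higher means more ethidium bromide displaced from hairpin DNA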
NS3 helicase inh = inhibitors of Hepatitis C virus NS3 helicase; NS3 helicase DNA unwinding, Cy5 molecular beacon fluorescence; inhibition, % at 10.9 µM; 290,000 tested, 0.56% active; AID 1800;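 active means inhibition above the mean of all tested compounds plus 3 SD, set per campaign, cut at about 35% in these data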;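 further: 0% = DMSO wells and 100% = thioflavine S control wells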
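System: NS3 helicase fragment of HCV / Schedule: 1 h at 25 °C / Control set: DMSO alone as 0% and 110 µM thioflavine S as 100% / Reagent: Cy5/quencher beacon DNA duplex and ATP to start / Technique: Cy5 fluorescence / Replication: singlicate / Evaluation: % inhibition of end-to-start signal ratio versus controls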
DAGLB inh = blocks human DAGLB lipase activity; Q8NCG7; HEK293T DAGLB membrane lysate, EnzChek fluorogenic substrate; inhibition, % at 5.17 µM; 340,000 tested, 0.059% active; AID 504411; in the data active means inhibition above about 34%;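 further: 0% = enzyme with vehicle and 100% = wells lacking enzyme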
Target sequence (Q8NCG7 whole entry, looked up): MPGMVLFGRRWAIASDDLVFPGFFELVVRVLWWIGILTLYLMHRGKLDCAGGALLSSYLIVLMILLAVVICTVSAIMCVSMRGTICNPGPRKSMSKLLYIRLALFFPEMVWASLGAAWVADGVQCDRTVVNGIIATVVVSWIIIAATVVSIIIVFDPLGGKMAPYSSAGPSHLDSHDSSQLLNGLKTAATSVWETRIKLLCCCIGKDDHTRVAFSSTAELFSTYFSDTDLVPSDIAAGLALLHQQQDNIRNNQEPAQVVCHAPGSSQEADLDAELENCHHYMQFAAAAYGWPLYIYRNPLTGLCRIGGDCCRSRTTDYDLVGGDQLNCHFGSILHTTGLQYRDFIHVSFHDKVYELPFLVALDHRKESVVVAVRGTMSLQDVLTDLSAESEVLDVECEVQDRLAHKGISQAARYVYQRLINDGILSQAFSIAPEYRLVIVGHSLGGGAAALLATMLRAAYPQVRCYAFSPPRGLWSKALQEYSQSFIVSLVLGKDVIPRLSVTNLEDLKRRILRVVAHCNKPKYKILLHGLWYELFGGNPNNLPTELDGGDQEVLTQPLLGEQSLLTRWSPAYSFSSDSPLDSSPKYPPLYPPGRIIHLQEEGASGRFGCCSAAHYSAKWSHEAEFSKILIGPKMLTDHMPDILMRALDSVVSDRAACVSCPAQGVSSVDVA
GRK2 inh = human GRK2 inhibition via aptamer displacement; P25098; bead flow cytometry, FAM-aptamer displacement from GRK2; inhibition of aptamer binding, % at 10 µM; 330,000 tested, 0.59% active; AID 488847;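 active means inhibition of aptamer binding above 40%, roughly 3 SD of noise, on plates passing a quality check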;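 further: median bead fluorescence of bound FAM aptamer so fluorescent compounds give negative values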
HCV core dimer = HCV core protein dimerization inhibition | TR-FRET GST/Flag-core106 dimerization, 1536-well | inhibition, % at 5 µM | 300,000 tested, 0.33% active;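 active means inhibition above the mean of all tested compounds plus 3 SD, set per screening campaign, cut at about 45% in these data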
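Assay system – GST-tagged and Flag-tagged HCV core protein residues 1-106 · Quantity – core106 proteins, GST 13.5 nM and Flag 17 nM · Benchmarks – unlabelled core106 and no-GST-core106 wells · Read-out basis – percent inhibition of core106 dimerization signal · Detection – time-resolved FRET, ex 340 nm, em 617 and 671 nm · Schedule – 4 h at 22.5 °C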
GRK2 inh confirm = human GRK2 inhibition confirmation, cherry pick 1 | shares compounds with GRK2 inh | bead-bound GRK2, FAM-aptamer displacement, flow cytometry | aptamer displacement, % at 10 µM | 2,000 tested, 4% active | AID 504451;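 active means aptamer displacement above 40%, near three times the noise of non-fluorescent compounds, on plates passing quality checks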;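 further: negative values mostly reflect intrinsic compound fluorescence rather than true enhancement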
Aptamer quench = counter-screen for GRK2 aptamer inhibitors: fluorescent aptamer quenchers. shares compounds with GRK2 inh. Fluorescent RNA aptamer beads, quenching, flow cytometry; hits give high values. 110 tested, under 10 active. fluorescence change (kMESF span), kMESF (test concentration not listed);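 active means compounds whose bead fluorescence drops by more than 37 kMESF across the dose range, marking them as dye quenchers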
FAM quench CP1 = aptamer fluorescence quenching in GRK2 counter-screen. shares compounds with GRK2 inh. Carboxyfluorescein RNA aptamer on beads, flow cytometry quenching; hits give low values. fluorescence response (% of DMSO), % at 10 µM. 2,000 tested, under 10 active. AID 504580;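 active means compounds that quench the bead-bound fluorescent RNA probe, cutting fluorescence to under half of the solvent control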;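 further: counterscreen run without GRK2 so only probe quenching by compound is measured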
FAM quench DR = counter-screen for GRK2 aptamer binding inhibitors: aptamer fluorescence quenching; fluorescence ratio to DMSO, % at 11.1 µM; Bead-bound FAM RNA aptamer fluorescence quenching, flow cytometry; hits give low values; 35 tested, under 10 active; shares compounds with GRK2 inh;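 active means compounds that dim the fluorescent label, raw bead signal shifting by over 33 units between lowest and highest dose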
The depositor's hits bear a star; x = not tested or not shown.

SMILES	GPR7 antag	DNA FID counter	NS3 helicase inh	DAGLB inh	GRK2 inh	HCV core dimer	GRK2 inh confirm	FAM quench CP1	others
CSc1nsc(SC)c1C(=O)N1CCN(S(=O)(=O)c2ccc(C)cc2)C1C (centres undefined)	-1	-19	-2	-1	4	6	x	x
COC(=O)c1cc(Br)c(=O)n(CCN2CCOCC2)c1	-12	-1	-4	1	0	-1	x	x
O=[N+]([O-])c1ccc(N2CCN(S(=O)(=O)c3ccccc3)CC2)cc1NCC1CCCO1 (centres undefined)	-1	-3	13	1	3	7	x	x
COc1ccc(/C=C/C(=O)N2CCN(c3ccccn3)CC2)cc1OC	-13	-29	5	3	53*	8	0	100
O=C(NNC(=O)C1CCN(C(=O)Nc2ccccc2)CC1)c1ccc([N+](=O)[O-])cc1	x	x	x	-2	6	x	x	x
Fc1ccccc1NC(=S)NCCc1ccccc1	-2	-2	-3	-3	6	-5	x	x
Cc1cc(=O)n(C(C)(C)C)c(=O)n1Cc1ccccc1	2	-11	-4	-2	1	8	x	x
N#Cc1ccccc1NC(=O)CN(Cc1ccccc1)Cc1ccccc1	-19	-26	-10	-12	0	6	x	x
NC(=S)N1OC[C@@H]2COc3ccc4ccccc4c3[C@@H]21	16*	-3	-5	0	65*	-12	1	95
Cc1cc2c(c(=O)n1C1CC1)C(c1cccc(Cl)c1)C(C#N)=C(N)O2 (centres undefined)	-12	-10	9	4	93*	2	3	100
CCN(CCC(=O)O)c1ccccc1	-7	-3	-1	-1	1	-1	x	x
CC(C)(C)NCC(O)COc1ccccc1C1CCCC1 (centres undefined)	x	x	x	2	0	0	x	x
Cc1ccc(/C=C/C(=O)OC(C)C(=O)NC2CCCCC2C)o1 (centres undefined)	x	x	x	-1	3	-3	x	x
O=C(Nc1cc(C(F)(F)F)ccc1N1CCOCC1)C1CC1	x	x	x	0	1	x	x	x
O=C(CNc1n[nH]c(=O)[nH]c1=O)N/N=C/C=C/c1ccccc1	-6	-3	0	1	1	-3	x	x
COc1ccccc1NC(=O)c1c(Nc2ccccc2F)sc(C(=O)Nc2cccc(Cl)c2)c1N	10	-2	1	-14	0	21	x	x
Cc1nnc(SCC(=O)Nc2sccc2C#N)s1	-3	-5	18	0	2	33	x	x
CC(C(=O)Nc1ccon1)N1C(=O)c2ccccc2S1(=O)=O (centres undefined)	x	x	x	0	95*	-1	-1	96
CCCSc1nsc(SCCC)c1C#N	-4	-1	2	-1	0	-2	x	x
CC(CNC(=O)COC(=O)c1cccnc1Cl)c1ccccc1 (centres undefined)	x	x	x	-3	x	x	x	x
O=C(Cc1ccc(S(=O)(=O)N2CCOCC2)s1)Nc1ccc2c(c1)CCC2	-3	-8	-11	-4	0	26	x	x
COc1ccc(CC(=O)OCC(=O)N2CCc3ccccc32)cc1OC	x	x	x	-1	0	x	x	x
CCCNS(=O)(=O)c1ccc(CCC(=O)N2CCOCC2)cc1	-11	1	-2	0	61*	2	-13	96
CSc1nc(N)c2c(n1)N(C)C=NS2(=O)=O	x	x	x	-1	x	x	x	x
Cc1cccc(C)c1NC(=O)COC(=O)CNC(=O)C1CCCCC1	x	x	x	0	95*	x	0	98
SMILES	GPR7 antag	DNA FID counter	NS3 helicase inh	DAGLB inh	GRK2 inh	HCV core dimer	GRK2 inh confirm	FAM quench CP1	others
O=C(OCCOc1ccccc1)c1n[nH]c2ccccc12	-8	-10	-7	-1	78*	-4	4	97
CCN(CC)CCCNC(=O)CNC(=O)c1nn(-c2ccc(OC)c(OC)c2)c(=O)c2ccccc12	-5	3	6	-3	2	-2	x	x
COc1ccc(-c2cc(C(=O)Nc3cc(OC)cc(C(=O)Nc4cccc(C(F)(F)F)c4)c3)[nH]n2)cc1	x	x	x	-5	0	2	-1	97
Cc1noc(C)c1NC(=O)N(C)C[C@@H]1OCc2cn(nn2)CCCC(=O)N([C@H](C)CO)C[C@H]1C	x	x	x	-3	x	x	x	x
Clc1ccc(-c2nnc3sc(-c4ccc(Br)o4)nn23)cc1	7	1	-8	-9	0	-13	x	x
O=C(CCC1CCCCC1)NCCN1C2=NC[C@H](Cc3ccccc3)N2C[C@H]1Cc1ccc(O)cc1	29	7	-56	3	0	0	x	x
CCN(CC)C(C)C(=O)NCC1(c2ccccc2)CCOCC1 (centres undefined)	-7	-3	-14	1	0	2	x	x
Cc1ccc(CNC(=O)C2CCCN(S(=O)(=O)N3CC(C)CC(C)C3)C2)cc1 (centres undefined)	-13	-48	2	-4	0	1	x	x
